Test results from PMC6034508 (Inorganic chemistry, 2018).

Legend:
DU-145 cells = assay: Confocal imaging of intracellular fluorescence; format: cell-based; conditions: DU-145, CLIK-148 50 μM for 24 h before 7 (30 μM)
Method in brief: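 Live DU-145 cells are grown 48 h in 35 mm dishes (DMEM, 10% FBS, 37 °C, 5% CO2), then given 30 μM test compound or DMSO vehicle for 2 h, washed thrice and imaged in PBS. In the inhibition arm, cells receive 50 μM CLIK-148 for 24 h first. Confocal imaging uses 405 nm excitation, 501–740 nm emission and 1.5 μm z-stacks, with four biological replicates at 20×. Thresholded fluorescence per image is divided by manual cell count.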

CTSL [1] = molecular target: T1, CTSL (Homo sapiens, UniProt P07711); conditions: literature value; ref [47]; cited from earlier work
CTSL [2] = molecular target: T1, CTSL; assay: Cathepsin L inhibition, progress curve assay with Z-Phe-Arg-AMC; format: biochemical
CTSS = CTSS (Homo sapiens, UniProt P25774); assay: Cathepsin S inhibition, progress curve assay with Z-Val-Val-Arg-AMC; format: biochemical
Method in brief: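 Buffer is 50 mM phosphate, pH 6.5, with 2.5 mM EDTA, DTT 8 mM and <1% DMSO, at 25 °C. Test compound is run at 1–20 μM. […] Results are averages of three independent experiments, errors as standard deviations.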

CTSB = CTSB (Homo sapiens, UniProt P07858); assay: Cathepsin B inhibition, progress curve assay with Z-Arg-Arg-AMC; format: biochemical
Method in brief: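 Buffer is 0.4 M acetate, pH 5.5, with 5 mM EDTA, 0.01% Triton X-100, DTT 10 mM and <1% DMSO, at 25 °C. Test compound is run at 1 nM to 100 μM. Enzyme is added last, and free AMC release is followed at once over 15 min. Progress curves are fitted to obtain kinact and Ki. CA-074 is the positive control. Values are means of three independent experiments ± SD.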

T1 sequence (P07711 114-333): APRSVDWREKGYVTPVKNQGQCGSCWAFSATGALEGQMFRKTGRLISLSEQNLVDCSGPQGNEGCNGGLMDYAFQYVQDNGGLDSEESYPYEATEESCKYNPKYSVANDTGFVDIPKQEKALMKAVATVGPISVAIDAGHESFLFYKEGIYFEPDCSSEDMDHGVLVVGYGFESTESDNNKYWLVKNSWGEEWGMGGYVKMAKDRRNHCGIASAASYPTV
Chain of CTSS (P25774 115-331): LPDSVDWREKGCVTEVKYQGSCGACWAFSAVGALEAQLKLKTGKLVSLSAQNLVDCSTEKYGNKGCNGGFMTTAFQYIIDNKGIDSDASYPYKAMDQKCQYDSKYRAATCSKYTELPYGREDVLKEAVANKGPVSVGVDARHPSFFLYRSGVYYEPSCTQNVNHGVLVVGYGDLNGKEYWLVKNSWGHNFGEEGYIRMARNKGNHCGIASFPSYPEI

Q: Which results are given for CN(C)C(=O)[C@H](Cc1ccccc1)NC(=O)[C@H]1O[C@@H]1C(=O)NCCc1ccccn1 [CLIK-148, reference compound]?
A: Decrease of intracellular fluorescence intensity of 7 (DU-145 cells): over 50%; CTSL kinact/Ki (CTSL [1]): 11000 ± 3000 M⁻¹ s⁻¹

Q: Which Ki (CTSL [2]) does the source give for CN(C)C(=O)C(Cc1ccccc1)NC(=O)[C@H]1O[C@@H]1C(=O)NCCCNC(=O)c1ccc(-c2ccccn2)nc1 (stereo partly drawn) [Compound 2, (2S,3S)-N^2-(3-([2,2′-Bipyridine]-5-carboxamido)-propyl)-N^3-(1-(dimethylamino)-1-oxo-3-phenylpropan-2-yl)-oxirane-2,3-dicarboxamide] here?
A: 0.74 ± 0.05 µM

Q: What about the “kinact/Ki ratio CTSL/CTSS (selectivity)” value (CTSL [2]; CTSL over CTSS) of the same compound?
A: 8

Q: And the kinact/KI (CTSL [2]; pH 5.5, read-out: CTSL kinact/Ki)?
A: 42300 ± 4100 M⁻¹ s⁻¹

Q: What about the kinact (CTSL [2]; read-out: CTSL kinact (rate of irreversible inactivation)) of the same compound?
A: 0.031 ± 0.002 s⁻¹

Q: And the “Fold enhancement of CTSL kinact/Ki relative to free inhibitor 1” value (CTSL [2]; relative to 1)?
A: roughly 3 fold

Q: What about the Ki (CTSS) of the same compound?
A: 3 ± 0.8 µM

Q: What about the kinact/KI (CTSS; pH 6.5, read-out: CTSS kinact/Ki) of the same compound?
A: 5300 ± 200 M⁻¹ s⁻¹

Q: What about the Ki (CTSB) of the same compound?
A: 296 ± 8 µM

Q: And the kinact/KI (CTSB; pH 5.5, read-out: CTSB kinact/Ki)?
A: 9 M⁻¹ s⁻¹

Q: For O=S(=O)([O-])C(F)(F)F.[C-]#[O+].[C-]#[O+].[C-]#[O+].[Re+].c1ccncc1.c1cnc2c(c1)ccc1cccnc12 [[Re(phen)(CO)3(pyridine)](OTf), reference compound], which “CTSL inhibition, in words” value (CTSL [2]; at concentrations up to 100 μM) is on record?
A: no inhibition
